Reference: ChEMBL document CHEMBL1157419, “Bioactive isocoumarins isolated from the endophytic fungus Microdochium bolleyi” (2008)

Tests used:
Escherichia coli = assay: Antimicrobial activity against Escherichia coli by agar diffusion method; type: functional
How it was run: (§1)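 Test substance dissolved in acetone at 1 mg/mL, and 50 µL (50 µg) applied to a sterile 9 mm filter disk. Disk placed on NB agar, then sprayed with a suspension of the test bacterium (E. coli Gram-negative; B. megaterium Gram-positive). Acetone run as a solvent control.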

Priestia megaterium = assay: Antimicrobial activity against Bacillus megaterium by agar diffusion method; type: functional; how it was run: as §1
Microbotryum violaceum = assay: Antimicrobial activity against Microbotryum violaceum by agar diffusion method; type: functional
How it was run: (§2)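 Test substance dissolved in acetone at 1 mg/mL, and 50 µL (50 µg) pipetted onto a sterile 9 mm filter disk. Disk laid on MPY agar, then sprayed with a suspension of the fungus M. violaceum or the alga C. fusca. Acetone tested as a solvent control.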

[Chlorella] fusca = Antimicrobial activity against Chlorella fusca by agar diffusion method; type: functional, Scenedesmus fuscus; how it was run: as §2

Row | Compound | inhibition zone (IZ) (Escherichia coli) [mm] | inhibition zone (IZ) (Priestia megaterium) [mm] | inhibition zone (IZ) (Microbotryum violaceum) [mm] | inhibition zone (IZ) ([Chlorella] fusca) [mm] | inhibition zone (IZ) ([Chlorella] fusca; Scenedesmus fuscus) [mm]
1 | COc1cc2c(c(O)c1OC)C(=O)O[C@@H]1C[C@H](C[C@H](C)O)O[C@H]21 | 8 | 6 | 9 | 10 | –
2 | COc1cc2c(c(O)c1OC)C(=O)O[C@@H]1C[C@H](C[C@@H](C)O)O[C@H]21 | 0 | 0 | 7 | 6 | –
3 | CCC[C@@H](O)C[C@H]1OC(=O)c2c(cc(OC)c(OC)c2O)[C@H]1O | 10 | 7 | 9 | 10 | –
4 | C[C@@H]1C[C@@H]([C@H](O)CC2CC(=O)NC(=O)C2)C(=O)[C@@H](C)C1 [CYCLOHEXIMIDE] | 0 | 0 | 35 | 50 | –
5 | CCC[C@H]1C[C@H]2OC(=O)c3c(cc(OC)c(OC)c3O)[C@H]2O1 [MONOCERIN] | 10 | 6 | 23 | 8 | –
6 | CN(C)[C@@H]1C(O)=C(C(N)=O)C(=O)[C@@]2(O)C(O)=C3C(=O)c4c(O)cccc4[C@@](C)(O)[C@H]3C[C@@H]12 [TETRACYCLINE] | 18 | 18 | 10 | 0 | –
7 | NYSTATIN | 0 | 0 | 0 | – | 20
